The source made the active and inactive calls. No cut-off for these calls is given here.
Experiments:
Pseudomonas aeruginosa [1] = test: Potentiation of rifampicin-induced antibacterial activity against multidrug/extremely drug-resistant/colistin-resistant Pseudomonas aeruginosa isolate 101243 at 4 ug/ml after 18 hrs by checkerboard assay; format: functional
Method in brief: (§1)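 Checkerboard in Mueller-Hinton broth: antibiotic serially diluted along one axis and adjuvant along the other (10 × 7 matrix). Inoculum from a 0.5 McFarland saline suspension diluted 1:50 in MHB; 18 h at 37 °C, then plate read. MIC is the lowest concentration with no growth. FIC of each agent is its concentration in a no-growth well divided by its MIC alone; FIC index is the sum of both. FIC index ≤0.5 counts as synergy.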

Pseudomonas aeruginosa [2] = test: Antibacterial activity against multidrug/extremely drug-resistant/colistin-susceptible Pseudomonas aeruginosa isolate P262-101856 after 18 hrs by microtiter dilution assay; format: functional; details: isolate P262-101856, 18 h
Method in brief: (§2)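 Broth microdilution following CLSI guidelines. An overnight culture was adjusted to 0.5 McFarland in saline, then diluted 1:50 in Mueller-Hinton broth. This inoculum was added in equal volume to 2-fold serial dilutions of agent in MHB and incubated 18 h at 37 °C. MIC was the lowest concentration with no visible growth.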

Klebsiella pneumoniae = test: Potentiation of rifampicin-induced antibacterial activity against multidrug-resistant Klebsiella pneumoniae 116381 at 4 ug/ml after 18 hrs by checkerboard assay; format: functional; method in brief: as §1
Enterobacter cloacae [3] = test: Potentiation of minocycline-induced antibacterial activity against multidrug-resistant Enterobacter cloacae 117029 at 4 ug/ml after 18 hrs by checkerboard assay; format: functional; method in brief: as §1
Pseudomonas aeruginosa [4] = test: Potentiation of rifampicin-induced antibacterial activity against multidrug/extremely drug-resistant/colistin-susceptible Pseudomonas aeruginosa isolate P259-96918 at 4 ug/ml after 18 hrs by checkerboard assay; format: functional; method in brief: as §1
Acinetobacter baumannii [5] = test: Synergistic antibacterial activity against multidrug-resistant Acinetobacter baumannii 110193 after 18 hrs in presence of rifampicin by checkerboard assay; format: functional; details: Acinetobacter baumannii, 110193, 18 h
Method in brief: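 Checkerboard in MHB with a 10 × 7 matrix: antibiotic serially diluted along one axis, adjuvant along the other. Inoculum was a 1:50 dilution of a 0.5 McFarland suspension, incubated 18 h at 37 °C and read on a plate reader. Each FIC is the concentration in a no-growth well divided by the MIC alone; FIC index is their sum, with ≤0.5 taken as synergy.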

Pseudomonas aeruginosa [6] = test: Potentiation of minocycline-induced antibacterial activity against multidrug/extremely drug-resistant/colistin-susceptible Pseudomonas aeruginosa isolate 101885 assessed as fold reduction in minocycline MIC at 4 ug/ml after 18 hrs by checkerboard assay relative to control; format: functional
Method in brief: (§3)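 Checkerboard in Mueller-Hinton broth, 10 × 7 matrix, with the adjuvant held at 4 µg/mL. Inoculum from a 0.5 McFarland suspension diluted 1:50; 18 h at 37 °C. Antibiotic MIC (lowest concentration with no growth) with adjuvant is compared with the antibiotic MIC alone, giving a fold reduction.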

Pseudomonas aeruginosa [7] = test: Potentiation of chloramphenicol-induced antibacterial activity against Pseudomonas aeruginosa PAO1 at 4 ug/ml after 18 hrs by checkerboard assay; format: functional; method in brief: as §1
Pseudomonas aeruginosa [8] = test: Potentiation of rifampicin-induced antibacterial activity against Pseudomonas aeruginosa PAO750 harboring RND efflux pump/OpmH deletion mutant after 18 hrs by checkerboard assay; format: functional; method in brief: as §1
Pseudomonas aeruginosa [9] = test: Potentiation of ceftazidime-induced antibacterial activity against Pseudomonas aeruginosa PAO1 at 4 ug/ml after 18 hrs by checkerboard assay; format: functional; method in brief: as §1
Acinetobacter baumannii [10] = test: Antibacterial activity against multidrug-resistant Acinetobacter baumannii AB027 after 18 hrs by microtiter dilution assay; format: functional; details: AB027, 18 h; method in brief: as §2
Enterobacter cloacae [11] = test: Potentiation of rifampicin-induced antibacterial activity against multidrug-resistant Enterobacter cloacae 117029 at 4 ug/ml after 18 hrs by checkerboard assay; format: functional; method in brief: as §1
Pseudomonas aeruginosa [12] = test: Antibacterial activity against Pseudomonas aeruginosa PAO1 after 18 hrs by microtiter dilution assay; format: functional; details: PAO1, 18 h; method in brief: as §2
Pseudomonas aeruginosa [13] = test: Potentiation of minocycline-induced antibacterial activity against multidrug/extremely drug-resistant/colistin-susceptible Pseudomonas aeruginosa isolate P262-101856 at 4 ug/ml after 18 hrs by checkerboard assay; format: functional; method in brief: as §1
Acinetobacter baumannii [14] = test: Antibacterial activity against multidrug-resistant Acinetobacter baumannii AB031 after 18 hrs by microtiter dilution assay; format: functional; details: AB031, 18 h; method in brief: as §2
Pseudomonas aeruginosa [15] = test: Potentiation of rifampicin-induced antibacterial activity against multidrug/extremely drug-resistant/colistin-susceptible Pseudomonas aeruginosa isolate P262-101856 assessed as fold reduction in rifampicin MIC at 4 ug/ml after 18 hrs by checkerboard assay relative to control; format: functional; method in brief: as §3
[16] = Ratio of cytotoxic concentration against human DU145 cells to synergistic concentration for Pseudomonas aeruginosa PAO1 in presence of rifampicin
Pseudomonas aeruginosa [17] = test: Bactericidal activity against Pseudomonas aeruginosa PAO1 at antibacterial MIC after 2 hrs; format: functional
Method in brief: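 Time-kill with P. aeruginosa PAO1. A 0.5 McFarland suspension was diluted 1:50 in LB broth and exposed to agent in PBS (pH 7.2) at 1/2×, 1×, 2× or 4× MIC at 37 °C for 6 h. Samples at 0, 10, 30, 60, 90, 120, 240 and 360 min were serially diluted in PBS, plated on LB agar, and colonies counted after 20 h at 37 °C.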

Pseudomonas aeruginosa [18] = test: Synergistic antibacterial activity against Pseudomonas aeruginosa PAO1 after 18 hrs in presence of moxifloxacin by checkerboard assay; format: functional; details: PAO1, 18 h
Method in brief: (§4)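 Checkerboard in MHB: antibiotic diluted along one axis and adjuvant along the other (10 × 7 matrix). Inoculum was a 1:50 dilution in MHB of a 0.5 McFarland saline suspension; incubated 18 h at 37 °C. Each FIC = concentration in the no-growth well divided by the MIC alone; FIC index = sum of both FICs. ≤0.5 synergy, 0.5–4 no interaction, ≥4 antagonism.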

Pseudomonas aeruginosa [19] = test: Potentiation of minocycline-induced antibacterial activity against multidrug/extremely drug-resistant/colistin-susceptible Pseudomonas aeruginosa isolate P259-96918 at 4 ug/ml after 18 hrs by checkerboard assay; format: functional; method in brief: as §1
Enterobacter cloacae [20] = test: Antibacterial activity against multidrug-resistant Enterobacter cloacae 117029 after 18 hrs by microtiter dilution assay; format: functional; details: Enterobacter cloacae, 117029, 18 h; method in brief: as §2
Pseudomonas aeruginosa [21] = test: Synergistic antibacterial activity against Pseudomonas aeruginosa PAO1 after 18 hrs in presence of rifampicin by checkerboard assay; format: functional; details: PAO1, 18 h; method in brief: as §4
Pseudomonas aeruginosa [22] = test: Induction of cytoplasmic membrane depolarization in Pseudomonas aeruginosa PAO1 up to 1200 secs by diSC3-5 staining based fluorescence assay; format: functional
Method in brief: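 Mid-log PAO1 washed in 5 mM HEPES pH 7.4 with 20 mM glucose and resuspended to OD600 0.05. Cells were loaded with 0.2 mM EDTA and 0.4 µM diSC3-5 for 2 h at 37 °C in the dark, then equilibrated with 100 mM KCl for 30 min. Agent was added and fluorescence followed at 622/670 nm; agents tested at 32 µg/mL.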

Pseudomonas aeruginosa [23] = test: Antibacterial activity against multidrug/extremely drug-resistant/colistin-susceptible Pseudomonas aeruginosa isolate P259-96918 after 18 hrs by microtiter dilution assay; format: functional; details: isolate P259-96918, 18 h; method in brief: as §2
Pseudomonas aeruginosa [24] = test: Potentiation of minocycline-induced antibacterial activity against multidrug/extremely drug-resistant/colistin-susceptible Pseudomonas aeruginosa isolate 100036 assessed as fold reduction in minocycline MIC at 4 ug/ml after 18 hrs by checkerboard assay relative to control; format: functional; method in brief: as §3
Pseudomonas aeruginosa [25] = test: Synergistic antibacterial activity against Pseudomonas aeruginosa PAO1 after 18 hrs in presence of amikacin by checkerboard assay; format: functional; details: PAO1, 18 h; method in brief: as §4

Question: What does the source list for `Cl.Cl.Cl.Cl.Cl.Cl.Cl.NCCCC[C@H](N)C(=O)N(CCCCCCCCCCCCO[C@@H]1[C@@H](O[C@H]2O[C@H](CO)[C@@H](O)[C@H](N)[C@H]2O)[C@H](N)C[C@H](N)[C@H]1O[C@H]1O[C@H](CN)[C@@H](O)C[C@H]1N)Cc1c2ccccc2c(Cl)c2ccccc12`?
Answer: fractional inhibitory concentration index (FICI) (Pseudomonas aeruginosa [1]): 0.188; MIC (Pseudomonas aeruginosa [2]): 32 µg/mL; fractional inhibitory concentration index (FICI) (Klebsiella pneumoniae): 0.047; fractional inhibitory concentration index (FICI) (Enterobacter cloacae [3]): 0.062; fractional inhibitory concentration index (FICI) (Pseudomonas aeruginosa [4]): 0.039; MIC (Acinetobacter baumannii [5]): 1 µg/mL; fold change (FC) (Pseudomonas aeruginosa [6]): 16; fractional inhibitory concentration index (FICI) (Pseudomonas aeruginosa [7]): 0.156; fractional inhibitory concentration index (FICI) (Pseudomonas aeruginosa [8]): 0.156; fractional inhibitory concentration index (FICI) (Pseudomonas aeruginosa [9]): 0.563; MIC (Acinetobacter baumannii [10]): 128 µg/mL; fractional inhibitory concentration index (FICI) (Enterobacter cloacae [11]): 0.02; MIC (Pseudomonas aeruginosa [12]): 32 µg/mL; fractional inhibitory concentration index (FICI) (Pseudomonas aeruginosa [13]): 0.133; MIC (Acinetobacter baumannii [14]): 16 to 32 µg/mL; fold change (FC) (Pseudomonas aeruginosa [15]): 64; Ratio [16]: 6; Activity (Pseudomonas aeruginosa [17]): Active; MIC (Pseudomonas aeruginosa [18]): 2 µg/mL; fractional inhibitory concentration index (FICI) (Pseudomonas aeruginosa [19]): 0.047; MIC (Enterobacter cloacae [20]): 256 µg/mL; MIC (Pseudomonas aeruginosa [21]): 1 µg/mL; Activity (Pseudomonas aeruginosa [22]): Dose-dependent effect; MIC (Pseudomonas aeruginosa [23]): 64 µg/mL; fold change (FC) (Pseudomonas aeruginosa [24]): 32; MIC (Pseudomonas aeruginosa [25]): 2 µg/mL

From ChEMBL document CHEMBL4014308, “Amphiphilic Tobramycin-Lysine Conjugates Sensitize Multidrug Resistant Gram-Negative Bacteria to Rifampicin and Minocycline” (J Med Chem, 2017)
